Results from ChEMBL document CHEMBL4041524, “Synthesis and Characterization of a Novel γ-Aminobutyric Acid Type A (GABAA) Receptor Ligand That Combines Outstanding Metabolic Stability, Pharmacokinetics, and Anxiolytic Efficacy” (J Med Chem, 2016).

Test system: Rattus norvegicus
Assay: Toxicity in water-deprived Sprague-Dawley rat assessed as effect on water drinking time during nonpunished period at 20 mg/kg, po by Vogel conflict test
Assay type: organism-based
Settings: in vivo
In short: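 Water-deprived male Sprague-Dawley rats (n = 6–8) drank during unpunished and punished periods, with licking suppressed by mild shock in punished periods. Compounds were given 30 min before testing. Analysis was ANOVA with Dunnett's test.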

**Q.** With `CNC1=Nc2ccc(Cl)cc2C(c2ccccc2)=[N+]([O-])C1` [CHLORDIAZEPOXIDE] as the compound, how does the Activity read?
**A.** Non-Toxic
